CSC inhib = cancer stem cell inhibition | inhibition, % at 7.5 µM | AID 2717 | cancer stem cell-like cells viability, luminescence | 300,000 compounds, 1.1% hits; in the data active = inhibition above about 75%; tested in HMLE shEcad cells
Beta cell apopt = blocks beta cell apoptosis; INS-1E cytokine-induced death, ATP luminescence, 48 h; percent of positive-control rescue, neutral wells zero; protection from apoptosis, % (test concentration not listed); 300,000 compounds, 0.8% hits;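 active = Every replicate reaches about 75%, or at least half do and their mean reaches it too, limit read from the data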;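 also: 0% = cytokine-treated negative control wells and 100% = positive control rescue; higher means more ATP so stronger rescue from cytokine killing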
PREPL inhibitor = inhibits the human prolyl oligopeptidase-like enzyme; AID 2751; inhibition, % at 5.96 µM; recombinant PREPL, fluorescence polarization activity-based probe; Q4J6C6; 320,000 compounds, 0.68% hits; in the data active = inhibition above about 43%;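 also: 0% = enzyme with DMSO and 100% = wells lacking enzyme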
Target sequence (Q4J6C6 whole entry, looked up): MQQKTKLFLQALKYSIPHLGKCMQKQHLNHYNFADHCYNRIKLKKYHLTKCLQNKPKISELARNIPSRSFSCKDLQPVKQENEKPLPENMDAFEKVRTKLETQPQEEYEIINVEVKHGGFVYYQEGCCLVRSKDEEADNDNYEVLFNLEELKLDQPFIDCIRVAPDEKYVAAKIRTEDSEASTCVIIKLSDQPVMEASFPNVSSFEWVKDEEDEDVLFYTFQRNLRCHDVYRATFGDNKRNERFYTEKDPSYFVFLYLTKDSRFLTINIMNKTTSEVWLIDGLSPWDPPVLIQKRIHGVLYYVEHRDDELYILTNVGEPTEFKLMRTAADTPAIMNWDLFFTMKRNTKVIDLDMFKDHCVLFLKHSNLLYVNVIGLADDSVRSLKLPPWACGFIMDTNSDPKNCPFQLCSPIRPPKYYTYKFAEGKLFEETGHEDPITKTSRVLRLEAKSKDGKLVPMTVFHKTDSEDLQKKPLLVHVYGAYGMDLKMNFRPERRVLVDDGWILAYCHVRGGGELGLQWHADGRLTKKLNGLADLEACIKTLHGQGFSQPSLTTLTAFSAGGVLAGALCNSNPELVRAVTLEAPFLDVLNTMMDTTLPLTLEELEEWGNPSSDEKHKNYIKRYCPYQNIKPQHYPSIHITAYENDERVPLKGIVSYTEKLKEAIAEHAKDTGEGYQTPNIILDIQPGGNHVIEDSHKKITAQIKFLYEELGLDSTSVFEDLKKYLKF
T cruzi repl = blocks replication of Trypanosoma cruzi. T. cruzi beta-gal in NIH3T3, luminescence, 90 h. inhibition, % (no concentration beside the values). 300,000 compounds, 1.4% hits;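 active = mean inhibition across valid replicates above about 55%, limit read from the data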;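 also: signal also drops with host cell toxicity which is not excluded here; 0% = plate median of DMSO wells and 100% = zero luminescence signal; higher percent means less beta-gal luminescence so fewer parasites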
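assay system = mouse NIH/3T3 fibroblasts infected with β-gal-expressing T. cruzi Tulahuen C4 | input = 5,000 NIH/3T3 host cells per well | buffer or medium = DMEM plus 2% FBS | timing = 3 h host attachment, then at least 90 h co-culture | measured by = GalScreen luminescence, 60 min | evaluation = luminescence reflecting intracellular parasite burden, expressed as percent inhibition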
CHOP inh = blocks CHOP induction under ER stress; CHO-K1 CHOP-promoter luciferase, tunicamycin-induced, 15-18 h; inhibition, % at 10 µM; 220,000 compounds, 3.8% hits; AID 2732;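 active = compounds that reduced the stress-induced luciferase reporter signal by more than about 70% of percent inhibition, limit read from the data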;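 also: 0% = tunicamycin plus vehicle and 100% = wells without tunicamycin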
NR3A LBD binder = modulates the human NR3A ligand-binding domain; 340,000 compounds, 2.5% hits; Tm shift relative to glycine control, % at 25 µM; NR3A LBD differential scanning fluorimetry, Tm shift; 0% = protein alone, 100% = glycine-bound protein;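 active = melting temperature shift of at least 10% of the positive control shift, at one fixed dose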
* hit, by the source's call; . = no result given. Only some compounds are listed: those with a hit (about 6.7% of all), similar ones and a draw of the others.

SMILES | CSC inhib | Beta cell apopt | PREPL inhibitor | T cruzi repl | CHOP inh | NR3A LBD binder
CNC(=S)N1CCc2cc(OC)c(OC)cc2C1 | -0.6 | -4.4 | 16.4 | -27.1 | 6.5 | -1.3
CN(C)CCCNC(=O)c1cc(C(=O)c2ccccc2)c[nH]1 | -12.2 | 1.7 | 0.5 | 44.9 | . | 0.9
Nc1nn2cc(-c3ccc(Br)cc3)nc2c2ccccc12 | . | 8.0 | 32.3 | 17.9 | 50.7 | 27.4*
CCc1ccc2nc3sc(C(=O)N4CCc5ccccc54)c(N)c3cc2c1 | 0.1 | 10.0 | 2.5 | -22.1 | 0.7 | .
CCCSc1ncc(Cl)c(C(=O)Nc2ccc(S(=O)(=O)Nc3ncccn3)cc2)n1 | -7.8 | -2.9 | 3.8 | -2.6 | . | 8.8
Cc1cccc(C(=O)NC2CCN(C(=O)NCc3ccccc3)CC2)c1 | 1.1 | 0.5 | -1.1 | 1.2 | . | -3.1
CCCCCN(C(=O)CCC(=O)OC(C)C(=O)c1ccccc1)c1c(N)n(CCCC)c(=O)[nH]c1=O (centres undefined) | 10.2 | 2.9 | 14.9 | -1.0 | . | 1.2
N#Cc1c(NC(=O)CSc2n[nH]c(Cc3ccccc3)n2)oc(-c2ccccc2)c1-c1ccccc1 | 101.8* | . | 7.9 | -2.5 | 28.4 | 6.5
Cc1ccccc1N(CC(=O)N/N=C/c1ccccc1Cl)C(=O)c1ccccc1 | -3.4 | -6.4 | 23.3 | 4.2 | 73.1* | 0.5
CCOC(=O)c1c(NC(=O)CN2CCCCC2)sc2c1CCCC2O (centres undefined) | 64.2 | -1.5 | 4.5 | 29.3 | 86.0* | -3.9
CCOc1cc(/C=N/O)cc(Br)c1OCc1ccc(Cl)cc1 | 116.7* | 9.7 | -0.7 | 15.0 | 6.9 | 12.8*
Cc1ccc(S(=O)(=O)NCC2CCC(C(=O)NCc3ccc4c(c3)OCO4)CC2)cc1 (centres undefined) | 4.1 | -1.1 | 13.8 | 12.0 | 5.9 | 15.3*
COc1ccccc1NC(=S)NC(=O)CCCOc1ccc(Cl)cc1Cl | -12.7 | -5.4 | -4.5 | 18.3 | 77.2* | 5.8
Cc1cc(C)c2nc(NNC(=O)c3ccc(S(=O)(=O)N4CCc5ccccc5C4)cc3)sc2c1 | 103.7* | 86.7* | 8.4 | 59.0* | 43.8 | 5.1
CCOC(=O)c1ccc(NC(=O)C(=O)NCc2ccc(/C=C(/C#N)C(=O)NCCOC)o2)cc1 | -10.9 | -6.5 | -4.3 | 0.6 | 71.8* | -0.6
C#CCOCCOCCOCCNc1nc(N2CCN(C(=O)CCCCCCCCCCNC(=O)[C@H](CCCCN)n3cc(C[C@@H](C)CC)nn3)CC2)nc(N2CCN(C(=O)CCCCCCCCCCNC(=O)[C@H](CCCCN)n3cc(C[C@@H](C)CC)nn3)CC2)n1 | 165.8* | 114.5* | 46.5* | 54.6* | . | 18.5*
CC(=O)NC(=S)Nc1ccc(NC(=O)c2cccs2)cc1 | -18.3 | -0.3 | -0.5 | 8.0 | 13.7 | -27.2
O=C(N/N=C/c1cc2cc3c(cc2nc1Cl)OCCO3)c1ccccc1O | -18.1 | 4.0 | -2.3 | -8.1 | -13.5 | 7.3
C=CCC1(CC=C)CCCN1C(=O)Cn1nnnc1CN(C)C(C)C | -15.5 | 0.0 | -5.9 | -3.6 | . | 4.2
CS(=O)(=O)c1ccc(C(=O)OCC(=O)NC23CC4CC(CC(C4)C2)C3)cc1[N+](=O)[O-] | 155.0* | -43.7 | -5.1 | 2.5 | -23.3 | -2.4
Cc1ccc([N+](=O)[O-])cc1N=Nc1c(C)[nH]n(C(N)=S)c1=O | -21.4 | 0.8 | 2.9 | -17.9 | . | -1.0
COc1ccc(C(=O)Nc2nnc(SCC(=O)Nc3ccc(NC(C)=O)cc3)s2)c(OC)c1 | 20.0 | -1.2 | 9.2 | -4.3 | . | 20.4*
COc1ccc(C2=Nn3c(nnc3-c3ccccc3OC)SC2)cc1OCC1CC1 | . | 32.4 | 16.6 | . | . | -0.2
COc1cc(C2Nc3cc(Cl)c(S(N)(=O)=O)cc3S(=O)(=O)N2)cc(OC)c1OC (centres undefined) | -6.9 | -7.2 | 4.1 | -3.3 | 14.0 | 1.0
O=C(CSc1nc2ccccc2[nH]1)Nc1nc(-c2cccc(Br)c2)cs1 | -10.7 | -4.1 | -55.2 | 2.8 | 66.7 | 0.5
SMILES | CSC inhib | Beta cell apopt | PREPL inhibitor | T cruzi repl | CHOP inh | NR3A LBD binder
CC(NC(=S)Nc1ccccc1C(F)(F)F)C1CC2CCC1C2 (centres undefined) | 0.9 | 1.6 | 10.9 | -2.4 | -8.8 | -7.4
CC[N+](C)(CC)CCC(c1ccccc1)C1CCCCC1 (centres undefined) | -5.2 | 105.5* | 7.3 | 9.3 | . | 1.6
CCCCCCSc1cccc(-c2nc3ccc(Cl)cn3c2NCc2ccccc2)c1 | 75.9* | 6.9 | 13.9 | 37.6 | . | -3.0
O=C(N/N=C/c1ccncc1)c1cccc(NC(=O)c2ccc(Cl)cc2)c1 | -1.2 | 3.8 | -0.4 | -7.3 | 52.8 | 25.5*
CCCCn1c(-c2csc3c2CCCC3)n[nH]c1=S | -10.9 | 0.1 | 1.2 | -0.6 | 12.2 | -1.1
CCCn1c(=O)c(C(=O)Nc2ncccc2O)c(O)c2ccccc21 | . | . | . | 3.9 | . | -3.6
CC(C)C[C@H]1CN([C@@H](CC(C)C)CN2CCCC2CN2C(=S)NC[C@@H]2Cc2ccc(O)cc2)C(=S)N1CC1CCCCC1 (some centres undefined) | . | . | . | . | . | 13.2*
Cc1cc(NS(=O)(=O)c2ccc(Nc3nc(-c4ccc(C)c(C)c4)cs3)cc2)no1 | 1.6 | -0.4 | 11.4 | -7.7 | 47.4 | 16.1*
COc1ccc(C(O)(CCN2CCOCC2)c2ccccc2)cc1 (centres undefined) | -1.9 | -2.1 | 8.2 | -10.0 | . | -6.0
Cc1ccc(OCC(O)Cn2c(NCCc3ccccc3)nc3c2c(=O)[nH]c(=O)n3C)cc1 (centres undefined) | -13.1 | 1.1 | 12.2 | -0.8 | 52.9 | 10.7*
Nc1nonc1-n1nnc(C(=O)N/N=C/c2ccc(OCc3ccccc3)cc2)c1COc1ccc(F)cc1 | 25.8 | 9.6 | -1.5 | 21.4 | 40.8 | 19.1*
O=C(Nc1ccc(NS(=O)(=O)c2ccccc2)cc1)c1ccccc1Cl | -8.9 | -3.6 | 8.6 | . | . | 35.0*
CC(=O)c1cccc(NC(=O)Nc2cnn(Cc3ccc(Cl)cc3Cl)c2)c1 | -4.5 | -0.5 | 32.0 | 22.4 | 55.5 | 14.1*
CCOC(=O)c1cnn(-c2cc(C)nc3c(-c4ccccc4)c(C)nn23)c1N | -6.3 | 10.4 | 6.1 | -4.0 | 81.4* | -0.4
Cc1cccc(-n2c(=O)c3ccccc3n3c(=S)[nH]nc23)c1C | -8.7 | -4.7 | 2.2 | -10.7 | . | 2.7
O=C(COc1ccccc1[N+](=O)[O-])Nc1ccccc1N1CCCC1 | . | -1.2 | 8.2 | 3.7 | 50.4 | 15.7*
COc1ccc(/[N+]([O-])=C/c2ccoc2)cc1 | 14.9 | -3.4 | 24.0 | . | . | 1.4
COc1ccc(CNC(=O)COC(=O)C2CCC(C(C)(C)C)CC2)cc1 (centres undefined) | -2.0 | -3.7 | 3.3 | -11.5 | 89.8* | -10.3
O=C(CCc1ccccc1)NNC(=O)Nc1ccc(Cl)cc1 | . | . | -4.6 | -7.4 | . | -2.9
COc1cc(CN2CCNC(=O)C2CC(=O)NC2CCCC2)cc(OC)c1 (centres undefined) | 4.1 | 0.4 | 6.5 | 0.7 | . | 0.4
CCOc1ccc(CCN2C(=S)N([C@@H](Cc3ccc(O)cc3)CN3CCCC3CN3C(=S)NC[C@@H]3Cc3ccc(O)cc3)C[C@@H]2CC(C)C)cc1 (some centres undefined) | . | . | . | . | . | 13.2*
Cc1ccc(C(=O)NC(=S)NNC(=O)COc2ccccc2C)cc1 | 14.5 | -3.6 | -10.8 | 32.3 | 102.6* | 0.4
C[C@H](CO)N1C[C@H](C)[C@@H](CN(C)S(=O)(=O)c2ccc(F)cc2)Oc2c(NC(=O)Nc3ccc(C(F)(F)F)cc3)cccc2C1=O | 18.5 | 11.3 | 22.4 | . | . | 20.5*

Screening results: PubChem BioAssay, several laboratories
